Assay results from ChEMBL document CHEMBL4480374, “Methoxy substituted 2-benzylidene-1-indanone derivatives as A1 and/or A2A AR antagonists for the potential treatment of neurological conditions” (Medchemcomm, 2019).

What follows are molecules tested against T1, Adenosine receptor A1 (Rattus norvegicus) (UniProt P25099) (assay: Selectivity index, ratio of Ki for adenosine A1 receptor in rat brain membranes in presence of GTP to Ki for adenosine A1 receptor in rat brain membranes in absence of GTP). Details: not given.
T1 sequence (whole entry): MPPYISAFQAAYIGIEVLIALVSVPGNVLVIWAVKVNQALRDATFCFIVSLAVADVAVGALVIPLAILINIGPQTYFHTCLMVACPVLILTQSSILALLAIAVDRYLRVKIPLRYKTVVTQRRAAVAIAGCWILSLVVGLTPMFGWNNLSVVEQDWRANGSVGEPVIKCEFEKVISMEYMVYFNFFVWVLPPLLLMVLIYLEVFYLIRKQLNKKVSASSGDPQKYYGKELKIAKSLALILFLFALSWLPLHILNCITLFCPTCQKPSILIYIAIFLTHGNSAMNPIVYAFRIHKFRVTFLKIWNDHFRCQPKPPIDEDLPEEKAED
Format: cell membranes
Method in brief: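 Both determined by [3H]DPCPX (0.1 nM) competition in rat whole brain membranes, nonspecific binding by 10 μM unlabelled DPCPX. A shift of about 1 is taken as antagonism.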

| SMILES | Ratio Ki |
| --- | --- |
| COc1cccc2c1C/C(=C\c1cccc(O)c1)C2=O | 1.46 |
| O=C1/C(=C/c2ccc(O)c(O)c2)Cc2c(O)cccc21 | 0.9 |

Species: Rattus norvegicus
Assay: Selectivity index, ratio of Ki for adenosine A1 receptor in rat brain membranes to Ki for adenosine A2A receptor in rat striatal membranes
Format: cell membranes
Details: not given
Method in brief: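 Selectivity index calculated as the ratio A1 Ki / A2A Ki. […] A2A Ki measured by [3H]NECA (4 nM, with CPA) competition in rat striatal membranes. Ki values are triplicate means.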

| SMILES | Ratio Ki |
| --- | --- |
| COc1cccc2c1C/C(=C\c1ccc(O)c(O)c1)C2=O | 0.5 |
| COc1ccc2c(c1)C/C(=C\c1ccc(O)c(O)c1)C2=O | 0.5 |
| COc1cc2c(cc1OC)C(=O)/C(=C/c1ccc(O)c(O)c1)C2 | 0.2 |
| COc1cccc2c1C/C(=C\c1cccc(O)c1)C2=O | 0.4 |
| O=C1/C(=C/c2ccc(O)c(O)c2)Cc2c(O)cccc21 | 0.5 |

These molecules were tested against T2, Adenosine receptor A2a (Rattus norvegicus, UniProt P30543) (assay: Displacement of [3H]NECA from adenosine A2A receptor in rat striatal membranes by radioligand competition assay). Details: not given.
T2 sequence (P30543 whole entry): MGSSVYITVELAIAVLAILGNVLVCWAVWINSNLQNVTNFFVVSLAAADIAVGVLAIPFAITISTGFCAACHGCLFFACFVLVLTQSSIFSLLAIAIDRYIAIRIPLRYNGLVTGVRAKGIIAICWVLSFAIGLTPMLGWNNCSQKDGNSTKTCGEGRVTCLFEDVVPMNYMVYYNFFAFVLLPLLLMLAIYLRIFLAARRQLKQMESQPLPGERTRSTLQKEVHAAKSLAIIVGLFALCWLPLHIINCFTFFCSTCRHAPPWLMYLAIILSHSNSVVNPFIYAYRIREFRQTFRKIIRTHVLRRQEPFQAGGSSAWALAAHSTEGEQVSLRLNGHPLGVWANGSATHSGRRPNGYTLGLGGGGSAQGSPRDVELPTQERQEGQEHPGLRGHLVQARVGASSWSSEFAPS
Format: cell membranes, Striatum, Membrane

| SMILES | Ki [µM] |
| --- | --- |
| COc1cccc2c1C/C(=C\c1ccc(O)c(O)c1)C2=O | 0.078 |
| COc1cc(OC)c(OC)cc1/C=C1\Cc2c(OC)cccc2C1=O | > 100 |
| COc1ccc2c(c1)C/C(=C\c1ccccc1)C2=O | > 100 |
| O=C1/C(=C/c2ccc(O)c(O)c2)Cc2cc3c(cc21)OCO3 | 1.07 |
| COc1ccc2c(c1)C/C(=C\c1ccc(N(C)C)cc1)C2=O | > 100 |
| COc1ccc2c(c1)C/C(=C\c1ccc(O)c(O)c1)C2=O | 6.32 |
| COc1cccc2c1C/C(=C\c1ccccc1)C2=O | > 100 |
| COc1cc2c(cc1OC)C(=O)/C(=C/c1ccc(O)c(O)c1)C2 | 18 |
| COc1cccc2c1C/C(=C\c1cccc(O)c1)C2=O | 0.097 |
| COc1cccc2c1C/C(=C\c1ccc(O)cc1)C2=O | > 100 |
| O=C1/C(=C/c2cccc(O)c2)CCc2c(O)cccc21 | 5.46 |
| OC[C@H]1O[C@@H](n2cnc3c(NC4CCCC4)ncnc32)[C@H](O)[C@@H]1O [N6-CYCLOPENTYLADENOSINE] | 0.163 |
| COc1cccc2c1CCC2=O | > 100 |
| COc1cccc2c1C/C(=C\c1ccc(N(C)C)cc1)C2=O | > 100 |
| O=C1/C(=C/c2ccc(O)c(O)c2)Cc2c(O)cccc21 | 0.903 |
| CN(C)c1ccc(/C=C2\Cc3ccccc3C2=O)cc1 | > 100 |

What follows are molecules tested against T3, Adenosine receptor A1 (Rattus norvegicus, UniProt P25099) (assay: Displacement of [3H]DPCPX from adenosine A1 receptor in rat brain membranes by radioligand competition assay). Details: not given.
T3 sequence (P25099 whole entry): T1 sequence (whole entry)
Format: cell membranes

| SMILES | Ki [µM] |
| --- | --- |
| COc1cccc2c1C/C(=C\c1ccc(O)c(O)c1)C2=O | 0.042 |
| COc1cc(OC)c(OC)cc1/C=C1\Cc2c(OC)cccc2C1=O | > 100 |
| COc1ccc2c(c1)C/C(=C\c1ccccc1)C2=O | > 100 |
| O=C1/C(=C/c2ccc(O)c(O)c2)Cc2cc3c(cc21)OCO3 | > 100 |
| COc1ccc2c(c1)C/C(=C\c1ccc(N(C)C)cc1)C2=O | > 100 |
| COc1ccc2c(c1)C/C(=C\c1ccc(O)c(O)c1)C2=O | 3.28 |
| COc1cccc2c1C/C(=C\c1ccccc1)C2=O | 1.65 |
| COc1cc2c(cc1OC)C(=O)/C(=C/c1ccc(O)c(O)c1)C2 | 4.29 |
| COc1cccc2c1C/C(=C\c1cccc(O)c1)C2=O | 0.041 |
| COc1cccc2c1C/C(=C\c1ccc(O)cc1)C2=O | > 100 |
| O=C1/C(=C/c2cccc(O)c2)CCc2c(O)cccc21 | 1.62 |
| COc1cccc2c1CCC2=O | > 100 |
| COc1cccc2c1C/C(=C\c1ccc(N(C)C)cc1)C2=O | > 100 |
| O=C1/C(=C/c2ccc(O)c(O)c2)Cc2c(O)cccc21 | 0.435 |
| CN(C)c1ccc(/C=C2\Cc3ccccc3C2=O)cc1 | > 100 |

These molecules were tested against T2, Adenosine receptor A2a (assay: Antagonist activity at rat adenosine A2A receptor). Details: not given.
Method in brief: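 Competition binding at A2A in rat striatal membranes with [3H]NECA (4 nM; Kd = 15.3 nM), with CPA present to limit [3H]NECA binding to A1. Nonspecific binding defined with 100 μM CPA (final). Ki derived from IC50 of sigmoidal dose-response curves of specific binding vs log concentration. Triplicate incubations, mean ± SEM.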

| SMILES | Ki [µM] |
| --- | --- |
| O=C1/C(=C/c2ccc(O)c(O)c2)Oc2c1ccc(O)c2O | 9.35 |
| O=C1/C(=C/c2ccc(O)cc2)Oc2cc(O)ccc21 | > 100 |

What follows are molecules tested against Adenosine receptor A2a (Rattus norvegicus) (UniProt P30543) (assay: Displacement of [3H]NECA from adenosine A2A receptor in rat striatal membranes at 100 uM by radioligand competition assay relative to control). Details: Striatum, Membrane.
Chain of Adenosine receptor A2a (Rattus norvegicus) (P30543 whole entry): as the sequence (P30543 whole entry) above
Format: cell membranes
Method in brief: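 Rat striatal membranes, [3H]NECA at 4 nM (Kd = 15.3 nM) with CPA added to minimise A1 binding. Percentage radioligand displacement recorded at the highest tested concentration, 100 μM. Nonspecific binding defined with 100 μM CPA.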

| SMILES | inhibition [%] |
| --- | --- |
| COc1cc(OC)c(OC)cc1/C=C1\Cc2c(OC)cccc2C1=O | 29 |
| COc1ccc2c(c1)C/C(=C\c1ccccc1)C2=O | 82 |
| COc1ccc2c(c1)C/C(=C\c1ccc(N(C)C)cc1)C2=O | 47 |
| COc1cccc2c1C/C(=C\c1ccccc1)C2=O | 62 |
| COc1cccc2c1C/C(=C\c1ccc(O)cc1)C2=O | 65 |
| COc1cccc2c1CCC2=O | 72 |
| COc1cccc2c1C/C(=C\c1ccc(N(C)C)cc1)C2=O | 23 |
| CN(C)c1ccc(/C=C2\Cc3ccccc3C2=O)cc1 | 65 |

These molecules were tested against T3, Adenosine receptor A1 (assay: Displacement of [3H]DPCPX from adenosine A1 receptor in rat brain membranes in presence of GTP by radioligand competition assay). Details: not given.
Format: cell membranes

| SMILES | Ki [µM] |
| --- | --- |
| COc1cccc2c1C/C(=C\c1cccc(O)c1)C2=O | 0.06 |
| O=C1/C(=C/c2ccc(O)c(O)c2)Cc2c(O)cccc21 | 0.339 |

These molecules were tested against T1, Adenosine receptor A1 (Rattus norvegicus) (assay: Displacement of [3H]DPCPX from adenosine A1 receptor in rat brain membranes at 100 uM by radioligand competition assay relative to control). Details: not given.
Format: cell membranes
Method in brief: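 Percentage displacement of radioligand recorded at the maximum tested concentration, 100 μM. Nonspecific binding defined with 100 μM CPA.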

| SMILES | inhibition [%] |
| --- | --- |
| COc1cc(OC)c(OC)cc1/C=C1\Cc2c(OC)cccc2C1=O | 46 |
| COc1ccc2c(c1)C/C(=C\c1ccccc1)C2=O | 42 |
| O=C1/C(=C/c2ccc(O)c(O)c2)Cc2cc3c(cc21)OCO3 | 70 |
| COc1ccc2c(c1)C/C(=C\c1ccc(N(C)C)cc1)C2=O | 64 |
| COc1cccc2c1C/C(=C\c1ccc(O)cc1)C2=O | 31 |
| COc1cccc2c1CCC2=O | 78 |
| COc1cccc2c1C/C(=C\c1ccc(N(C)C)cc1)C2=O | 52 |
| CN(C)c1ccc(/C=C2\Cc3ccccc3C2=O)cc1 | 51 |

Each molecule was assayed against T3, Adenosine receptor A1 (assay: Antagonist activity at rat adenosine A1 receptor). Details: not given.

| SMILES | Ki [µM] |
| --- | --- |
| O=C1/C(=C/c2ccc(O)c(O)c2)Oc2c1ccc(O)c2O | 3.47 |
